In ChEMBL document CHEMBL3351505, “Ultrasound-assisted synthesis of novel 1,2,3-triazoles coupled diaryl sulfone moieties by the CuAAC reaction, and biological evaluation of them as antioxidant and antimicrobial agents” (Eur J Med Chem, 2014):
Converted amounts (≈) assume the structure as drawn. The source made the active and inactive calls. The rule behind the calls is not given here.

What was measured:
[1] = system: Staphylococcus aureus; assay: Antibacterial activity against Staphylococcus aureus ATCC 29213 using 100 uL of test compound after 24 hrs by agar well diffusion method; assay type: functional
Outline: (§1)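 Agar well diffusion. Nutrient agar was spread with bacterial suspension at 1×10⁸ CFU/mL, and 10 mm wells were cut. Wells were loaded with compound solution made at 200 mg per 1 mL DMSO. Plates were incubated 24 h at 37 °C and inhibition zones were measured. DMSO served as the negative control.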

[2] = system: Bacillus subtilis; assay: Antibacterial activity against Bacillus subtilis ATCC 6633 using 100 uL of test compound after 24 hrs by agar well diffusion method; assay type: functional; outline: as §1
[3] = system: Priestia megaterium; assay: Antibacterial activity against Bacillus megaterium ATCC 9885 using 100 uL of test compound after 24 hrs by agar well diffusion method; assay type: functional; outline: as §1
[4] = system: Micrococcus luteus; assay: Antibacterial activity against Sarcina lutea using 100 uL of test compound after 24 hrs by agar well diffusion method; assay type: functional; outline: as §1
[5] = system: Klebsiella pneumoniae; assay: Antibacterial activity against Klebsiella pneumoniae ATCC 13883 using 100 uL of test compound after 24 hrs by agar well diffusion method; assay type: functional; outline: as §1
[6] = system: Pseudomonas aeruginosa; assay: Antibacterial activity against Pseudomonas aeruginosa ATCC 27953 using 100 uL of test compound after 24 hrs by agar well diffusion method; assay type: functional; outline: as §1
[7] = system: Escherichia coli; assay: Antibacterial activity against Escherichia coli ATCC 25922 using 100 uL of test compound after 24 hrs by agar well diffusion method; assay type: functional; outline: as §1
[8] = system: Candida albicans; assay: Antifungal activity against Candida albicans NRRL Y-477 using 100 uL of test compound after 48 hrs by agar well diffusion method; assay type: functional
Outline: as §1, with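 “Sabouraud dextrose” for “Nutrient”, “yeast or fungal” for “bacterial”, “1×10⁶” for “1×10⁸”, “48” for “24”, “28” for “37”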

[9] = system: Saccharomyces cerevisiae; assay: Antifungal activity against Saccharomyces cerevisiae using 100 uL of test compound after 48 hrs by agar well diffusion method; assay type: functional
Outline: as §1, with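 “Sabouraud dextrose” for “Nutrient”, “yeast or fungal” for “bacterial”, “1×10⁶” for “1×10⁸”, “48” for “24”, “28” for “37”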

[10] = system: Aspergillus niger; assay: Antifungal activity against Aspergillus niger using 100 uL of test compound after 48 hrs by agar well diffusion method; assay type: functional
Outline: as §1, with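 “Sabouraud dextrose” for “Nutrient”, “yeast or fungal” for “bacterial”, “1×10⁶” for “1×10⁸”, “48” for “24”, “28” for “37”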

[11] = system: Staphylococcus aureus; assay: Antibacterial activity against Staphylococcus aureus ATCC 29213 after 24 hrs by two fold serial dilution method; assay type: functional
[12] = system: Bacillus subtilis; assay: Antibacterial activity against Bacillus subtilis ATCC 6633 after 24 hrs by two fold serial dilution method; assay type: functional
[13] = system: Priestia megaterium; assay: Antibacterial activity against Bacillus megaterium ATCC 9885 after 24 hrs by two fold serial dilution method; assay type: functional
[14] = system: Micrococcus luteus; assay: Antibacterial activity against Sarcina lutea after 24 hrs by two fold serial dilution method; assay type: functional
[15] = system: Klebsiella pneumoniae; assay: Antibacterial activity against Klebsiella pneumoniae ATCC 13883 after 24 hrs by two fold serial dilution method; assay type: functional
[16] = system: Pseudomonas aeruginosa; assay: Antibacterial activity against Pseudomonas aeruginosa ATCC 27953 after 24 hrs by two fold serial dilution method; assay type: functional
[17] = system: Escherichia coli; assay: Antibacterial activity against Escherichia coli ATCC 25922 after 24 hrs by two fold serial dilution method; assay type: functional
[18] = system: Candida albicans; assay: Antifungal activity against Candida albicans NRRL Y-477 after 48 hrs by two fold serial dilution method; assay type: functional
Outline: (§2)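 Two-fold serial broth dilution in a suitable broth, run only on compounds giving inhibition zones of at least 16 mm. Final concentrations were […]. Each 5 mL received 0.1 mL inoculum and was incubated 48 h at 28 °C. MIC was the lowest concentration without growth.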

[19] = system: Saccharomyces cerevisiae; assay: Antifungal activity against Saccharomyces cerevisiae after 48 hrs by two fold serial dilution method; assay type: functional; outline: as §2
[20] = system: Aspergillus niger; assay: Antifungal activity against Aspergillus niger after 48 hrs by two fold serial dilution method; assay type: functional; outline: as §2
[21] = Antioxidant activity assessed as DPPH free radical scavenging activity by spectrophotometric assay; assay type: physicochemical
Outline: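 Sample solutions at several concentrations were added to 0.004% DPPH in methanol and incubated 60 min in the dark. Absorbance was read at 517 nm against a blank. Inhibition % = (A_blank − A_sample)/A_blank × 100, where the control contained all reagents except the test compound.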

Row | Compound | MIC ([11]; ATCC 29213, 24 h) | MIC [13] | MIC [14] | MIC [16] | MIC [19] | MIC [20] | IC50 [21] | MIC ([12]; ATCC 6633, 24 h) | MIC ([15]; ATCC 13883, 24 h) | MIC ([17]; ATCC 25922, 24 h) | diameter of the inhibition zone (DIZ) [1] | diameter of the inhibition zone (DIZ) [2] | diameter of the inhibition zone (DIZ) [3] | diameter of the inhibition zone (DIZ) [4] | diameter of the inhibition zone (DIZ) [5] | diameter of the inhibition zone (DIZ) [6] | diameter of the inhibition zone (DIZ) [7] | diameter of the inhibition zone (DIZ) [8] | diameter of the inhibition zone (DIZ) [9] | diameter of the inhibition zone (DIZ) [10] | also measured
1 | O=C(Cn1cc(COC(Cc2cn(CC(=O)c3ccc(S(=O)(=O)c4ccccc4)cc3)nn2)c2ccc(S(=O)(=O)c3ccccc3)cc2)nn1)c1ccc(S(=O)(=O)c2ccccc2)cc1 (centres undefined) | 200 µg/mL (≈ 216 µM) | inactive | 200 µg/mL (≈ 216 µM) | inactive | inactive | 100 µg/mL (≈ 108 µM) | 600 µg/mL (≈ 647 µM) |  |  |  | 17 mm | 14 mm | inactive | 19 mm | 13 mm | 14 mm | inactive | 14 mm | inactive | 20 mm | MIC [12]: inactive; MIC [15]: inactive; MIC [17]: inactive; MIC [18]: inactive
2 | O=C(Cn1cc(COC(Cc2cn(CC(=O)c3ccccc3)nn2)c2ccc(S(=O)(=O)c3ccccc3)cc2)nn1)c1ccccc1 (centres undefined) | 100 µg/mL (≈ 155 µM) |  | 100 µg/mL (≈ 155 µM) | 100 µg/mL (≈ 155 µM) | 200 µg/mL (≈ 309 µM) | 200 µg/mL (≈ 309 µM) | 175 µg/mL (≈ 271 µM) | 200 µg/mL (≈ 309 µM) | 100 µg/mL (≈ 155 µM) | 200 µg/mL (≈ 309 µM) | 24 mm | 17 mm | 20 mm | 24 mm | 15 mm | 23 mm | 20 mm | 23 mm | 22 mm | 20 mm | MIC ([13]; ATCC 9885, 24 h): 200 µg/mL (≈ 309 µM); MIC ([18]; NRRL Y-477, 48 h): 200 µg/mL (≈ 309 µM)
3 | O=C(Cn1cc(CC(O)c2ccc(S(=O)(=O)c3ccccc3)cc2)nn1)c1ccccc1 (centres undefined) |  | inactive | 200 µg/mL (≈ 447 µM) | 200 µg/mL (≈ 447 µM) | inactive | 100 µg/mL (≈ 223 µM) | 425 µg/mL (≈ 950 µM) | 200 µg/mL (≈ 447 µM) | 200 µg/mL (≈ 447 µM) | 200 µg/mL (≈ 447 µM) | 14 mm | 19 mm | inactive | 20 mm | 22 mm | 20 mm | 17 mm | 12 mm | inactive | 29 mm | MIC [11]: inactive; MIC [18]: inactive
4 | CC(O)(Cc1cn(CC(=O)c2ccc(Br)cc2)nn1)c1ccc(S(=O)(=O)c2ccccc2)cc1 (centres undefined) | 200 µg/mL (≈ 370 µM) | inactive | inactive | 200 µg/mL (≈ 370 µM) | inactive | 200 µg/mL (≈ 370 µM) | 800 µg/mL (≈ 1480 µM) | 200 µg/mL (≈ 370 µM) | 200 µg/mL (≈ 370 µM) | 200 µg/mL (≈ 370 µM) | 17 mm | 17 mm | inactive | inactive | 19 mm | 19 mm | 17 mm | 15 mm | 14 mm | 20 mm | MIC [18]: inactive
5 | O=S(=O)(c1ccccc1)c1ccc(C(O)Cc2cn(Cc3ccccc3)nn2)cc1 (centres undefined) | 200 µg/mL (≈ 477 µM) | inactive | 200 µg/mL (≈ 477 µM) | 200 µg/mL (≈ 477 µM) | 200 µg/mL (≈ 477 µM) | 50 µg/mL (≈ 119 µM) | 200 µg/mL (≈ 477 µM) | 200 µg/mL (≈ 477 µM) | 200 µg/mL (≈ 477 µM) | 200 µg/mL (≈ 477 µM) | 19 mm | 17 mm | 14 mm | 20 mm | 23 mm | 20 mm | 19 mm | 19 mm | 17 mm | 30 mm | MIC ([18]; NRRL Y-477, 48 h): 200 µg/mL (≈ 477 µM)
6 | O=C(Cn1cc(CC(O)c2ccc(S(=O)(=O)c3ccccc3)cc2)nn1)c1ccc(Br)cc1 (centres undefined) | 200 µg/mL (≈ 380 µM) |  | 200 µg/mL (≈ 380 µM) | 100 µg/mL (≈ 190 µM) | 200 µg/mL (≈ 380 µM) | 50 µg/mL (≈ 95 µM) | 500 µg/mL (≈ 950 µM) |  | 100 µg/mL (≈ 190 µM) | 200 µg/mL (≈ 380 µM) | 22 mm | 14 mm | 19 mm | 20 mm | 24 mm | 25 mm | 22 mm | 20 mm | 17 mm | 30 mm | MIC [12]: inactive; MIC ([13]; ATCC 9885, 24 h): 200 µg/mL (≈ 380 µM); MIC ([18]; NRRL Y-477, 48 h): 200 µg/mL (≈ 380 µM)

More lines, main results first:

Row | MIC ([11]; ATCC 29213, 24 h) | MIC [13] | MIC [14] | MIC [16] | MIC [19] | MIC [20] | IC50 [21] | MIC ([12]; ATCC 6633, 24 h) | MIC ([15]; ATCC 13883, 24 h) | MIC ([17]; ATCC 25922, 24 h) | Compound | diameter of the inhibition zone (DIZ) [1] | diameter of the inhibition zone (DIZ) [2] | diameter of the inhibition zone (DIZ) [3] | diameter of the inhibition zone (DIZ) [4] | diameter of the inhibition zone (DIZ) [5] | diameter of the inhibition zone (DIZ) [6] | diameter of the inhibition zone (DIZ) [7] | diameter of the inhibition zone (DIZ) [8] | diameter of the inhibition zone (DIZ) [9] | diameter of the inhibition zone (DIZ) [10] | also measured
7 |  | inactive | 200 µg/mL (≈ 339 µM) | 200 µg/mL (≈ 339 µM) | 200 µg/mL (≈ 339 µM) | 50 µg/mL (≈ 84.6 µM) | 500 µg/mL (≈ 846 µM) |  | 200 µg/mL (≈ 339 µM) | 200 µg/mL (≈ 339 µM) | O=S(=O)(c1ccccc1)c1ccc(C(Cc2cn(Cc3ccccc3)nn2)OCc2cn(Cc3ccccc3)nn2)cc1 (centres undefined) | 14 mm | 15 mm | 14 mm | 17 mm | 17 mm | 18 mm | 19 mm | 18 mm | 18 mm | 30 mm | MIC [11]: inactive; MIC [12]: inactive; MIC ([18]; NRRL Y-477, 48 h): 200 µg/mL (≈ 339 µM)
8 | 200 µg/mL (≈ 433 µM) | inactive | 200 µg/mL (≈ 433 µM) | 200 µg/mL (≈ 433 µM) | inactive | 50 µg/mL (≈ 108 µM) | 600 µg/mL (≈ 1300 µM) | 200 µg/mL (≈ 433 µM) |  |  | CC(O)(Cc1cn(CC(=O)c2ccccc2)nn1)c1ccc(S(=O)(=O)c2ccccc2)cc1 (centres undefined) | 18 mm | 19 mm | 15 mm | 22 mm | 13 mm | 19 mm | 14 mm | 15 mm | 14 mm | 32 mm | MIC [15]: inactive; MIC [17]: inactive; MIC [18]: inactive
9 | 200 µg/mL (≈ 340 µM) | inactive | 100 µg/mL (≈ 170 µM) | 200 µg/mL (≈ 340 µM) | 200 µg/mL (≈ 340 µM) | 50 µg/mL (≈ 85.1 µM) | 74 µg/mL (≈ 126 µM) | 200 µg/mL (≈ 340 µM) | 200 µg/mL (≈ 340 µM) |  | O=C(Cn1cc(CC(O)c2ccc(S(=O)(=O)c3ccccc3)cc2)nn1)c1ccc(S(=O)(=O)c2ccccc2)cc1 (centres undefined) | 17 mm | 20 mm | 15 mm | 22 mm | 19 mm | 17 mm | 17 mm | 15 mm | 16 mm | 28 mm | MIC [17]: inactive; MIC [18]: inactive
